The source made the active and inactive calls. The rule behind the calls is not given here.
How the values were obtained:
[1] = Reduction of IL6 expression mouse aP2-/-R macrophage cells (re-expression of aP2) relative to control; type: functional, cell-based
Outline: (§1)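 Mouse aP2⁺/⁺ and aP2-reconstituted aP2⁻/⁻ macrophage lines were grown in RPMI with FBS or 5% LPDS, with inhibitor in DMSO or vehicle. Mcp-1, Il1β, Il6 and Tnf mRNA were measured by SYBR Green qRT-PCR (annealing at 58 °C, 50 cycles), normalized to 18s rRNA and then to untreated cells. Mean ± s.e.m.; at least triplicate.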

Mus musculus [2] = assay: Decrease in Cd68 expression in ob/ob mouse adipose tissue at 40 mg/kg/day, po; type: functional, organism-based
Macrophage [3] = assay: Reduction of IL1-beta expressed in mouse aP2+/+ macrophage cells relative to control; type: functional, cell-based; outline: as §1
Mus musculus [4] = assay: Effect on cholesterol level in ob/ob mouse at 40 mg/kg/day, po after 6 weeks relative to control; type: functional
Outline: (§2)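 Male ob/ob mice given oral gavage daily for 6 weeks from 8 weeks old, n = 6 per group. Blood taken after 6 h fast before and after treatment; fed glucose taken at week 2. Glucose by meter on 3 μl whole blood, insulin by ultrasensitive ELISA, cholesterol, FFA and glycerol by colorimetric microplate assays.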

THP-1 [5] = assay: Reduction of IL1-beta expression in human THP1 cells expressing aP2 relative to control; type: functional, cell-based
Mus musculus [6] = assay: Effect on glucose level in 5-week old apoE -/- C57BL/6J mouse fed on western diet and 15 mg/kg/day, po drug simultaneously in 5-11 week early intervention study; type: functional
Outline: (§3)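 Male Apoe−/− mice on western diet (21% fat, 0.21% cholesterol) from 4–5 weeks of age. Oral gavage for 6 weeks from age 5 or 12 weeks; vehicle 10% 1-methyl-2-pyrrolidone, 5% cremophor EL with ethanol in water. Blood taken after 6 h fast before and after treatment. Glucose by meter; insulin by ELISA; lipids and glycerol colorimetric.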

[7] = Reduction in total cholesterol ester content in mouse aP2-/-R macrophage cells (re-expression of aP2) at 25 uM relative to control; type: functional, cell-based
Macrophage [8] = assay: Increase in cholesterol efflux in mouse aP2-/-R macrophage cells (re-expression of aP2) at 25 uM relative to control; type: functional, cell-based
Outline: (§4)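 Macrophages loaded 24 h in RPMI with 5% LPDS, 1 μCi ml⁻¹ ³H-cholesterol and 50 μg ml⁻¹ acLDL, ± 25 μM inhibitor. Equilibrated 24 h in 0.2% fatty-acid-free BSA ± inhibitor, then 4 h ± APOA1 20 μg ml⁻¹. Efflux = medium ³H as % of total, per mg protein; mouse lines normalized to untreated aP2+/+.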

Mus musculus [9] = assay: Effect on body weight in 5-week old apoE-/- C57BL/6J mouse fed on western diet and 15 mg/kg/day, po drug simultaneously in 5-11 week early intervention study; type: functional
Mus musculus [10] = assay: Reduction of total liver triglyceride level in ob/ob mouse at 40 mg/kg/day, po; type: functional, organism-based
Outline: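 Male ob/ob mice were gavaged with 40 mg kg⁻¹ d⁻¹ or vehicle for 6 weeks from 8 weeks of age, n = 6 per group. Total liver lipids were extracted by the Bligh–Dyer method and triglyceride content was determined.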

THP-1 [11] = assay: Reduction of transformation of human THP1 cells to foam cells at 25 uM after 3 days relative to control; type: functional, cell-based
Outline: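 PMA-differentiated THP-1 macrophages (100 nM, 24 h) were loaded with 50 μg ml⁻¹ acLDL for 24 h in 5% LPDS, then treated 3 days with 25 μM inhibitor or DMSO in 10% FBS. Cells were fixed in 10% formalin for 90 min and stained with Oil Red O for 3 h to view foam cells.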

Mus musculus [12] = assay: Effect on glycerol level in 5-week old apoE-/- C57BL/6J mouse fed on western diet and 15 mg/kg/day, po drug simultaneously in 5-11 week early intervention study; type: functional; outline: as §3
Mus musculus [13] = assay: Decrease in TNF expression in ob/ob mouse adipose tissue at 40 mg/kg/day, po; type: functional, organism-based
Mus musculus [14] = assay: Decrease in F4/80 (Emr1) expression in ob/ob mouse adipose tissue at 40 mg/kg/day, po; type: functional, organism-based
Mus musculus [15] = assay: Increase in insulin sensitivity in ob/ob mouse at 40 mg/kg/day, po after 5 weeks by insulin tolerance test; type: functional, organism-based
Outline: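 Male ob/ob mice, from 8 weeks of age, got 40 mg kg⁻¹ d⁻¹ of the inhibitor or vehicle by oral gavage for 6 weeks. After 5 weeks of treatment and a 6 h fast, insulin was given intraperitoneally (2 IU kg⁻¹). Blood glucose was read with a glucose meter on 3 μl whole blood. Vehicle and treated groups had n = 6 each.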

[16] = Reduction of Mcp1 expression mouse aP2+/+ macrophage cells relative to control; type: functional, cell-based; outline: as §1
Mus musculus [17] = assay: Inhibition of aP2 in 5-week old apoE-/- C57BL/6J mouse fed on western diet and administered with 15 mg/kg/day, po drug at 12 week in late intervention study assessed as reduction of atherosclerotic lesion in en face aorta relative to control; type: functional; parameters: scale not given: the % may be the effect or the level left
Outline: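 Male Apoe⁻/⁻ C57BL/6J mice were fed a western diet (21% fat, 0.21% cholesterol) from 4–5 weeks of age. They were gavaged for 6 weeks with 15 mg kg⁻¹ d⁻¹ in vehicle (10% 1-methyl-2-pyrrolidone, 5% cremophor EL with ethanol, in water), starting at 5 weeks (early) or 12 weeks (late). Perfusion-fixed, pinned-out aortas were stained with Sudan IV and lesion area was quantified.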

[18] = Reduction of Mcp1 expression mouse aP2-/-R macrophage cells (re-expression of aP2) relative to control; type: functional, cell-based; outline: as §1
Mus musculus [19] = assay: Increase in free fatty acid level in ob/ob mouse at 40 mg/kg/day, po after 6 weeks relative to control; type: functional; outline: as §2
Macrophage [20] = assay: Increase in cholesterol efflux in mouse aP2+/+ macrophage cells at 25 uM relative to control; type: functional, cell-based; outline: as §4
[21] = Reduction of TNF expression mouse aP2-/-R macrophage cells (re-expression of aP2) relative to control; type: functional, cell-based; outline: as §1
THP-1 [22] = assay: Reduction of Mcp1 expression in human THP1 cells expressing aP2 relative to control; type: functional, cell-based
Macrophage [23] = assay: Increase in cholesterol efflux in mouse aP2-/- macrophage cells at 25 uM relative to control; type: functional, cell-based; outline: as §4
Mus musculus [24] = assay: Suppression of clamp hepatic glucose production in ob/ob mouse at 40 mg/kg/day, po after 4 weeks by hyperinsulinemic-euglycaemic clamp studies; type: functional, organism-based
Outline: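 Clamps were run in ob/ob mice after 4 weeks of oral gavage at 40 mg kg⁻¹ d⁻¹ (vehicle n = 7, treated n = 9), with jugular catheters placed 4 days earlier. Insulin was infused at 12.5 mU kg⁻¹ min⁻¹, 25% glucose at variable rates held basal glycaemia, and ³H-glucose ran at 0.1 μCi min⁻¹. Clamp hepatic glucose production = whole-body uptake minus glucose infusion rate.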

Mus musculus [25] = assay: Decrease in Fasn expression in liver of ob/ob mouse at 40 mg/kg/day, po; type: functional, organism-based
Outline: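 Liver from male ob/ob mice gavaged daily for 6 weeks from 8 weeks of age, n = 6 per group. mRNA measured by SYBR Green real-time PCR: 95 °C 4 min, then 50 cycles of 95 °C 15 s, 58 °C 30 s, 72 °C 30 s. Normalized to 18s rRNA.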

Mus musculus [26] = assay: Effect on glucose level in 5-week old apoE-/- C57BL/6J mouse fed on western diet and administered with 15 mg/kg/day, po drug at 12 week in 12-18 week late intervention study; type: functional; outline: as §3

## CCc1c(-c2ccccc2)c(-c2ccccc2)nn1-c1ccccc1-c1cccc(OCC(=O)O)c1
[1]
  Activity: Active
Mus musculus [2]
  Activity: Active
Macrophage [3]
  Activity: Active
Mus musculus [4]
  Activity: 285.3 mg/dL
THP-1 [5]
  Activity: Active
Mus musculus [6]
  Activity: 133.2 mg/dL
[7]
  Activity: Active
Macrophage [8]
  Activity: Active
Mus musculus [9]
  Activity: 30.3 g
Mus musculus [10]
  Activity: Active
THP-1 [11]
  Activity: Active
Mus musculus [12]
  Activity: 2.31 mM
Mus musculus [13]
  Activity: Active
Mus musculus [14]
  Activity: Active
Mus musculus [15]
  Activity: Active
[16]
  Activity: Active
Mus musculus [17]
  Activity: 51%
[18]
  Activity: Active
Mus musculus [19]
  Activity: 0.9 mM
Macrophage [20]
  Activity: Active
[21]
  Activity: Active
THP-1 [22]
  Activity: Active
Macrophage [23]
  Activity: inactive
Mus musculus [24]
  Activity: Active
Mus musculus [25]
  Activity: Active
Mus musculus [26]
  Activity: 147.2 mg/dL
